Data set [1] has as its system H. pylori clinical isolates. Nature of the data set: RIA of Le^b binding of clinical isolates preincubated with DTT. Type of data set: cell-based. As to conditions: Helicobacter pylori, read-out: EC50, DTT-susceptibility of Le^b-binding.
The target of data set [2] is T1, BabA CBD of Alaskan strain A730 (Helicobacter pylori, UniProt O52269).
T1 sequence (O52269 45-480): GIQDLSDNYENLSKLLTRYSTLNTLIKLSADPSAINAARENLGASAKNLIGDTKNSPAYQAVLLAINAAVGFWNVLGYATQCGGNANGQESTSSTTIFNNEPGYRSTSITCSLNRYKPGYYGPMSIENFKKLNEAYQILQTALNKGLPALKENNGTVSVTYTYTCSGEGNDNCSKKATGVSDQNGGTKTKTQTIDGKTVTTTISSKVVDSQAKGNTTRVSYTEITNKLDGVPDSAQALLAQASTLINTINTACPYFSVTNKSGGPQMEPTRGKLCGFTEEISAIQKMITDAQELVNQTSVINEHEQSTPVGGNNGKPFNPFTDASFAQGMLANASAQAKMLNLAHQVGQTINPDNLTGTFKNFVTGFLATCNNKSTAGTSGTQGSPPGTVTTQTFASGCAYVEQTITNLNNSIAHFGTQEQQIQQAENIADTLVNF
Nature of the data set: Monovalent binding affinity. As to conditions: for Kd: A730. Summed up:
(§1)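 BabA adhesin domain isoforms from strains A730 and P436, plus the strain 17875 reference domain, were expressed recombinantly in E. coli as outer-membrane- or periplasm-targeted proteins and purified by His-tag affinity. In vitro binding was measured by isothermal titration calorimetry: injection heats were integrated into a normalized binding isotherm.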

Data set [3] relates to BabA^AD;DL1-S831. Nature of the data set: ITC of BabA^AD. Type of data set: binding, Helicobacter pylori.
The test system of data set [4] is H. pylori strain 17875/Leb. Put plainly: RIA of 125I-labeled Le^b binding to bacterial cells exposed to reducing agent. Type of data set: cell-based, Helicobacter pylori. The settings on record: 20 mg/mL NAC.
Data set [5] concerns FITC labeled H. pylori strain 17875/Leb. Nature of the data set: In vitro inhibition of H. pylori adherence to human gastric mucosa sections. Type of data set: cell-based, Helicobacter pylori. Summed up:
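FITC-labeled bacterial suspensions were mixed with N-acetylcysteine dilutions in SIA blocking buffer (0, 10, 20, 100 mg/mL) and incubated 1 hr at 37°C. They were then applied to human gastric mucosa tissue sections for 2 hr. Unbound cells were removed with PBS-Tween, and adherent bacteria were quantified digitally by microscopy relative to bacteria without NAC.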

The test system is the same in data set [6]. Nature of the data set: In vitro detachment of adherent H. pylori from human gastric mucosa sections. Type of data set: cell-based, Helicobacter pylori. In a few lines:
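Human gastric mucosa tissue sections were first given FITC-labeled bacteria with no NAC for 2 hr, then washed in PBS-Tween. Bound bacteria were then exposed to N-acetylcysteine dilutions in SIA blocking buffer (10, 20, 100, 200 mg/mL) for 1 hr at 37°C. Slides were washed again in PBS-Tween and remaining adherent bacteria were quantified digitally by microscopy.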

For data set [7], the system named is human gastric mucosa sections. Nature of the data set: Pretreatment of gastric sections. Type of data set: cell-based. The settings on record: up to 200 mg/mL NAC. Summed up:
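Human gastric mucosa sections were preincubated with N-acetylcysteine in SIA blocking buffer (0, 10, 20, 100, 200 mg/mL) for 2 hr at room temperature, then washed three times in PBS-Tween. FITC-labeled H. pylori 17875/Leb was applied for 2 hr and unbound cells were washed off with PBS-Tween. Bacterial binding was quantified digitally by microscopy.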

The target of data set [8] is T2, BabA^AD CL2 disulfide bond (Helicobacter pylori, UniProt O52269).
T2 sequence (O52269 45-480): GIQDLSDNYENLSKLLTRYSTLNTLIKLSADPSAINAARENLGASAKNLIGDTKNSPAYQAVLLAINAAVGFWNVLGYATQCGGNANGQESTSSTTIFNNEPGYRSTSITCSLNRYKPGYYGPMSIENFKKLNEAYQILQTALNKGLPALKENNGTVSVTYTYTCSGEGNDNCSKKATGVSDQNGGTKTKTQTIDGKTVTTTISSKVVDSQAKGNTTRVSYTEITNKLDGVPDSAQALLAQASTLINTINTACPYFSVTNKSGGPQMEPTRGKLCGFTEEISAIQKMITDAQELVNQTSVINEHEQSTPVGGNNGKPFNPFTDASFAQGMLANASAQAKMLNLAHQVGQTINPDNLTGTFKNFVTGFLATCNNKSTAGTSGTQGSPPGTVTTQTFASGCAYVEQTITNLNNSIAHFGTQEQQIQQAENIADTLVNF
Put plainly: Quantitative MS of tryptic digests: CL2 disulfide reduction. Type of data set: biochemical.

The subject of data set [9] is H. pylori. Put plainly: H. pylori infection of Le^b-expressing transgenic mice. Type of data set: in vivo. As to conditions: 2 week, 40 mg/day/animal in drinking water.
Data set [10] concerns the target T3, full-length BabA (Helicobacter pylori, UniProt O52269).
T3 sequence (O52269 21-741): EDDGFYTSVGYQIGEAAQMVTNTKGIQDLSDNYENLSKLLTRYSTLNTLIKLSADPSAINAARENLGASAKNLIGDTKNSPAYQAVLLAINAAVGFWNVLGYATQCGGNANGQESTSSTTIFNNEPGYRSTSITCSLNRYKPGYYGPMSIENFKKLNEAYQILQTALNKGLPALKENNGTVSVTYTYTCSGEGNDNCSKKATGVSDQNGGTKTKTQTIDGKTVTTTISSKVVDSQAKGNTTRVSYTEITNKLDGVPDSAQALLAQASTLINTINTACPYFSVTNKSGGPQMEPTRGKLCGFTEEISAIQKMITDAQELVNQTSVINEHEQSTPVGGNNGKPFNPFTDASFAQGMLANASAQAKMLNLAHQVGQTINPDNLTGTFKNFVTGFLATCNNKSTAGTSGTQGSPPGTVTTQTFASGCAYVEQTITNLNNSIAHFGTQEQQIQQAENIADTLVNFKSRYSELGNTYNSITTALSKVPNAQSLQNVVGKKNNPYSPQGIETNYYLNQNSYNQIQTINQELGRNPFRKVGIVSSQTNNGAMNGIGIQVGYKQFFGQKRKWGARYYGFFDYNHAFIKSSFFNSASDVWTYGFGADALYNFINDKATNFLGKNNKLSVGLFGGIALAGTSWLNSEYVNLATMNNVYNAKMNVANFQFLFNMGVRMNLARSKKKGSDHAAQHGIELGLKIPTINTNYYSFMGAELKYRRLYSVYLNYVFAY
Nature of the data set: SPR of full-length BabA on Le^b-coated chip. Type of data set: binding. In a few lines:
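Surface plasmon resonance on a chip carrying immobilized Leb. Full-length BabA was flowed over it at 500, 250, 125, 62.5, 31.3 and 15.7 nM. Raw sensorgrams were fitted to binding curves to derive Kd, the association rate constant ka and the dissociation rate constant kd, each reported with a ± spread.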

In data set [11] the test system is BabA CBD of Peruvian strain P436. Put plainly: Monovalent binding affinity. Further details: species or system Helicobacter pylori. As to conditions: P436 versus 17875 BabA. In a few lines: as §1
Data set [12] concerns BabA^AD;DL1-S831. Nature of the data set: SPR competition of BabA^AD. Type of data set: binding, Helicobacter pylori. The settings on record: 2-fold dilution series from 5 mM to 1 μM.
Data set [13] has as its system BabA. The settings on record: ref Borén et al., 1993; cited from earlier work.
Data set [14] deals with T4, strain 17875 BabA adhesin domain (BabA^AD), residues 25-460 (Helicobacter pylori strain 17875, strain).
T4 chain: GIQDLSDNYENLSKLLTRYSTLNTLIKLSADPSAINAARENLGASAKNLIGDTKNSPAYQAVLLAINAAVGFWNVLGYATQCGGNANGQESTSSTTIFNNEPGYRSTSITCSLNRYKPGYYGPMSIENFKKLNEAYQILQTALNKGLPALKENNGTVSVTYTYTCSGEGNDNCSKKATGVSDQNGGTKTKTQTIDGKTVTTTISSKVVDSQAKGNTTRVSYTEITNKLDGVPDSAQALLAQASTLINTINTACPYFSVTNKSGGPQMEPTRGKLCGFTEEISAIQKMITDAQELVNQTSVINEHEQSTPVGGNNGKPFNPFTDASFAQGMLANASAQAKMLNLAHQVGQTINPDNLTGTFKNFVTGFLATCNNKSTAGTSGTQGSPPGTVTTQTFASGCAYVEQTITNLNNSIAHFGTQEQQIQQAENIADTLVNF
Put plainly: crystal structure.

`O[C@@H](CS)[C@@H](O)CS` (racemic) [DTT, dithiothreitol]: the EC50 in [1] fell in the range of 2 to 10 mM.

As to `CC(=O)N[C@H]1[C@@H](O[C@H]2[C@@H](O)[C@@H](CO)O[C@@H](O[C@H]3[C@H](O)[C@@H](CO)O[C@@H](O[C@H]4[C@@H](O)[C@@H](CO)O[C@@H](O[C@H]5[C@H](O)[C@@H](O)C(O)O[C@@H]5CO)[C@@H]4O)[C@@H]3NC(C)=O)[C@@H]2O[C@@H]2O[C@@H](C)[C@@H](O)[C@@H](O)[C@@H]2O)O[C@H](CO)[C@H](O)[C@@H]1O` (stereo partly shown) [A6-1, A type 1 hexasaccharide], the Kd in data set [2] is 305 µM.

For the molecule `CC(=O)N[C@H]1[C@H](O[C@H]2[C@@H](O)[C@@H](CO)O[C@@H](O[C@H]3[C@H](O)[C@@H](O)C(O)O[C@@H]3CO)[C@@H]2O)O[C@H](CO)[C@@H](O[C@@H]2O[C@@H](C)[C@@H](O)[C@@H](O)[C@@H]2O)[C@@H]1O[C@@H]1O[C@H](CO)[C@H](O)[C@H](O[C@H]2O[C@H](CO)[C@H](O)[C@H](O)[C@H]2O)[C@H]1O[C@@H]1O[C@@H](C)[C@@H](O)[C@@H](O)[C@@H]1O` (stereo partly shown) [BLe^b7], binding in [2] was characterised by a dissociation constant (Kd) of 93 µM. Further, the ITC binding entry in data set [3] (titration) is reported as “no binding heat signal”.

As for `CC(=O)N[C@@H](CS)C(=O)O` [NAC, N-acetyl-L-cysteine], the “BabA-Le^b binding after incubation of bacteria” value in [4] was “inactivated”. Further, the adherent bacteria is 14% in data set [5] (10 mg/mL NAC preincubation) and “less than 5%” in [5] (20 mg/mL NAC preincubation). Moreover, the “inhibition of bacterial adherence” value in data set [5] (20 mg/mL NAC, bacteria preincubated) is given as “almost eliminated”. In addition, the inhibition at 10000 µg/mL in data set [5] (Helicobacter pylori, read-out: inhibition of bacterial adherence) came to 86%. Further, the bacterial detachment result in data set [6] (10 mg/mL NAC on sections with bound bacteria) is “undetectable”; in data set [6] (20 mg/mL NAC on sections with bound bacteria), 50%; in data set [6] (200 mg/mL NAC on sections with bound bacteria) it was “over 90%”. In addition, in data set [7], the “effect of section pretreatment on bacterial binding” value is recorded as “did not affect bacterial binding”. Further, the EC50 in data set [8] is 55.1 mM. Also, in [9], the “fold lower neutrophil recruitment to the gastric mucosa” value is given as 13 fold. The “fold reduction in H. pylori epithelial adherence” value in data set [9] turned out to be 2 fold.

Take Le^b hexasaccharide: the “association rate constant ka” value in data set [10] was 610000 ± 140000 M⁻¹ s⁻¹. The molecule also registered a Kd in data set [10] (full-length protein) of 0.39 nM. The “fold loss in monovalent binding affinity” value in data set [11] was approximately 15 fold; in data set [2] (A730 versus 17875 BabA), approximately 20 fold. The “Le^b binding of S831 DL1 graft” value in data set [3] (Figures 7B and S7A) is “active”. Further, in data set [12], the “suppression of binding to Le^b-coated SPR chip by soluble glycan” value is “suppressed”. Besides, the “fold stronger binding to Le^b versus type 1 H neoglycoconjugates” value in data set [13] is “about 2 fold”.

B1: Nb-ER19 (VHH)
VHH: QVQLQESGGGLVQPGGSLRLSCAASGSIFSGNVMGWYRQAPGKLREWVAAITPQGVPNYADSVKGRFTISRDNAKNMLYLQMSSLKPEDTALYYCNRLPNYRSWGQGTQVTVSS
As to B1, in [14], the binding result is reported as “binds”.

B2: Nb-ER14 (VHH)
VHH: QVQLQESGGGLVQPGGSLRLSCAASGSIYSLIAMGWYRQAPGKEHELVATISSGSTTYYADSVKGRFTISRDNAKNTLYLQMNSLKPEDTAMYYCAAYSDRLTDCSNCEADYWGQGTQVTVS
On to B2, for which the binding result in data set [14] was “binds”.

Broadly, the EC50 is the concentration at which the effect is half-maximal. One may read the Kd as a measure of binding affinity in units of concentration. A lower Kd goes with tighter binding. The inhibition is the change of the read-out against control, counted positive when it falls.

The values above are taken from PMC4793151 (Cell host & microbe, 2016).
